Assay outcomes deposited in PubChem by several laboratories.
A selection: hits, their analogues and other compounds. The true share with any hit is near 1.8%.
NTR1 ag – agonists of human NTR1, primary screen, imaging, U2OS cells, beta-arrestin-GFP, high content; Neurotensin receptor type 1 (Homo sapiens), P30989; NTR1-U2OS beta-arrestin-GFP spot imaging, agonist mode; activation, % at 20 µM; 330,000 compounds, 0.17% hits; AID 493036, 2011;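 active = activation at or above 40% of the spot to cytoplasm intensity ratio, with at least 20 cells analyzed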;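 note: 0% = DMSO without peptide and 100% = 100 nM NTR1 peptide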
Target sequence (P30989 whole entry, looked up): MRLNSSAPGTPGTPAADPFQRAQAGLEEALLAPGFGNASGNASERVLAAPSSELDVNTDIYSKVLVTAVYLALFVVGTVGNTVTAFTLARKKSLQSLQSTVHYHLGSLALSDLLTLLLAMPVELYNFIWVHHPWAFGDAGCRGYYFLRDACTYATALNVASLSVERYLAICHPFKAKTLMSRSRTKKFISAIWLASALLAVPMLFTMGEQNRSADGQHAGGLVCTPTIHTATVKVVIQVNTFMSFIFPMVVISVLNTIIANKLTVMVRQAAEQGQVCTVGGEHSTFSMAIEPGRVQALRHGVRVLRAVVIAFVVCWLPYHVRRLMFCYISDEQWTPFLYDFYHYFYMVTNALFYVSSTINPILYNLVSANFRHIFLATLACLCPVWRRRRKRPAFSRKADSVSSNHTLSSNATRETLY
MC4R ag barr – MC4R agonists recruiting beta-arrestin, primary screen, cell-based, luminescence, agonist arm of biased-ligand search; Melanocortin receptor 4 (Homo sapiens), P32245; U2OS MC4R beta-arrestin complementation; percent of melanotan II response, DMSO zero; activation, % at 8.9 µM; 360,000 compounds, 0.98% hits; AID 540308, 2011;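 active = activation above a per-plate cutoff, the mean activation of sample wells on that plate plus 3 SD, cut at about 8% in these data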
AI-2 QS modul – Vibrio harveyi AI-2 quorum sensing modulators, primary screen, JMH597 strain, luminescence/OD600 ratio; Vibrio harveyi JMH597 AI-2 luminescence/OD600 ratio, 9 h; stronger effect = lower value; strain lacks LuxN and CqsS sensors; 0 = neutral-control median; activity change, % at 7.5 µM; 300,000 compounds, 0.4% hits; AID 2094, 2009; in the data active = activity change below about -75%, passing the limit was not always enough;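 note: luminescence divided by OD600 gain over 9 h not by final OD600 alone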
MC4R antagonist – MC4R antagonists of cAMP signaling, primary screen, cell-based, TR-FRET, antagonist arm of biased-ligand search; Melanocortin receptor 4 (Homo sapiens), P32245; MC4R-expressing cells, MTII-stimulated cAMP, LANCE TR-FRET; inhibition, % at 6.5 µM; 360,000 compounds, 0.48% hits; AID 540295, 2011;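 active = inhibition above its plate's cutoff, the mean of tested wells on that plate plus 3 SD, cut at about 29% in these data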;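 note: 0% = Melanotan II alone and 100% = Melanotan II plus saturating MCL0020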
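System – human MC4R-expressing U2OS cells · Also added – Melanotan II · Dosing – one concentration, 6.5 µM nominal · Timing – 30-min compound, 1-h challenge, 1-h detection, room temperature · Measured by – Eu-cAMP/anti-cAMP TR-FRET, emission 671 nm · Replicates – singlicate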
MC4R barr ag – MC4R beta-arrestin agonists, retest, confirmation, cell-based, luminescence, U2OS; U2OS MC4R beta-arrestin recruitment; scaled DMSO 0%, Melanotan II 100%; activation, % at 8.9 µM; AID 602192, 2012; 2,400 compounds, 31% hits; shares compounds with MC4R ag barr;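 active = mean activation across replicates above the hit cutoff set in the earlier primary screen, cut at about 8% in these data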
MOR-DOR barr ag – agonists of MOR-DOR heterodimerization, counter-screen for MC4R biased agonist project, cell-based, luminescence. shares compounds with MC4R ag barr. 2,400 compounds, 5.8% hits. U2OS PathHunter beta-arrestin, beta-gal luminescence; percent of deltorphin B response, DMSO zero. activation, % at 9.2 µM;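 active = mean activation across replicates exceeds the hit threshold derived in the earlier primary screen, cut at about 18% in these data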;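 note: 100% = deltorphin B at 0.9 µM final and 0% = DMSO alone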
* = called active by the depositor; . = no result given.

SMILES	NTR1 ag	MC4R ag barr	AI-2 QS modul	MC4R antagonist	MC4R barr ag	MOR-DOR barr ag
CC(=O)Nc1cccc(C(=O)OCC(=O)N2CCN(C(=O)COC(=O)c3cccc(NC(C)=O)c3)CC2)c1	.	0.9	.	13.3	.	.
COc1ccc(NC(=O)CN(C)C(=O)c2ccc3c(c2)OCCO3)cc1	0.7	-4.1	29.8	-0.9	.	.
Cc1ccc2c(COC(=O)c3ccccc3Br)cc(=O)oc2c1	5.2	9.7*	-2.2	-4.9	3.7	2.9
Nc1ccc(-c2cc(-c3ccc(N)cc3)nc(-c3ccccc3)n2)cc1	2.3	4.7	20.6	-2.9	.	.
COc1ccc(CNC(=O)C2CCN(S(=O)(=O)N3CCCCC3)CC2)c(OC)c1	-0.3	-0.6	33.5	5.2	.	.
O=C(c1ccc(Cl)cc1)C1CCN(C(=S)Nc2ccccc2)CC1	.	0.0	.	2.7	.	.
CCOc1ccc(-n2cnnn2)cc1S(=O)(=O)NCc1ccccc1	-0.3	15.7*	-2.8	-3.4	-1.0	2.1
COc1ccc(NC(=O)c2ccc(-c3ccccc3C(F)(F)F)o2)cc1	-0.3	10.4*	19.6	2.8	1.8	4.6
O=c1[nH]c(CN(CCc2ccccc2)S(=O)(=O)c2ccc(Cl)cc2)nc2ccccc12	23.9	22.7*	20.8	1.9	4.9	8.2
O=C(NC1=NCCS1)c1ccc(Cl)c(S(=O)(=O)N2CCCCC2)c1	0.3	-3.5	30.6	2.6	.	.
COC(=O)c1cc(OC)c(OC)cc1NC(=O)Nc1ccc(OC)cc1	-0.4	14.2*	14.4	8.8	-0.7	2.3
Cc1cc(C)c2sc(N(CCCN(C)C)C(=O)c3ccc(Br)s3)nc2c1	7.9	16.4*	41.7	1.7	21.0*	14.2
CCc1ccc(NC(=O)c2ccc3c(c2)C(=O)N(CCOC)C3Nc2ccc(CC)cc2)cc1 (stereo not given)	1.3	12.1*	9.9	0.9	2.7	8.7
O=C(OCCC12CC3CC(CC(C3)C1)C2)c1ccc(NCc2cc(O)ccc2O)cc1	.	1.6	.	-9.7	.	.
COc1ccc(NC(=O)C[C@H]2C(=O)N(CCc3ccccc3)C[C@@H]2c2ccc(OC)cc2)cc1	.	1.6	.	12.1	.	.
CCCCCCCCNc1ncnc2[nH]ncc12	.	-0.5	.	2.1	.	.
COc1ccc(Cn2c(SCc3ccccc3C)nc3cc(OC)c(OC)cc3c2=N)cc1	30.7	26.3*	19.0	14.1	7.1	27.3*
Cc1ccc(C(C)C)c(OCc2nn(CC(=O)c3ccc(Cl)cc3)c3[n+]2CCCCC3)c1	27.7	40.5*	35.9	14.3	18.6*	34.3*
CCCn1c(/N=C/c2c[nH]c3ccccc23)nc2ccccc21	9.7	11.2*	2.8	-3.7	1.2	5.4
O=C(Nc1cccc(S(=O)(=O)N2CCCCCC2)c1)C1CCN(C(=O)c2ccc(Cl)cc2)CC1	3.5	1.8	2.7	-3.0	.	.
Cc1cc(NC(=O)CSc2nc(-c3ccc(Cl)cc3)cs2)no1	7.1	18.3*	0.6	-2.6	8.0	7.6
C[C@H](CO)N1C[C@H](C)[C@@H](CN(C)Cc2cccnc2)OCc2cnnn2CCCC1=O	.	0.6	.	6.9	.	.
Oc1ccccc1-c1nc(NCc2ccco2)c2ccccc2n1	9.8	13.1*	13.3	-5.5	5.8	3.3
CCC(C)c1ccc(C2C3=C(Nc4nc(N)[nH]c(=O)c42)c2ccccc2C3=O)cc1 (stereo not given)	12.5	10.4*	14.5	-16.1	-2.1	0.8
COc1cccc(NC(=O)c2cc3ccccc3cc2OC)c1	2.4	-0.8	22.3	-0.1	.	.
SMILES	NTR1 ag	MC4R ag barr	AI-2 QS modul	MC4R antagonist	MC4R barr ag	MOR-DOR barr ag
COC(=O)c1c(NC(=O)Nc2ccc(Cl)cc2)sc(C)c1C	-5.3	10.2*	.	0.0	2.1	9.3
CCc1nnc(NS(=O)(=O)c2ccc(N/C=C/C(=O)c3ccc(C)cc3)cc2)s1	2.0	-1.0	-10.5	8.8	.	.
CCOc1cc(N2CCOCC2)c(OCC)cc1NC(=O)c1cc(-c2ccco2)nc2ccccc12	22.9	13.8*	15.9	13.1	9.2*	14.7
CCOc1cc(/C=C2\C(=O)ON=C2c2ccccc2)ccc1OC	16.3	-1.1	22.7	12.7	.	.
O=C(c1cccs1)N1N=C(c2ccccc2)CC1c1ccccc1O (stereo not given)	22.0	13.1*	6.8	-3.3	8.0	4.9
COc1ccc(C(=O)Nc2cc(-c3ccc(C)cc3)no2)cc1	0.0	9.8*	7.4	-1.4	-2.0	5.3
CCOC(=O)C1=C(C)N(C)C(=S)NC1c1c(OCC)ccc2ccccc12 (stereo not given)	0.7	20.8*	.	-1.2	-0.5	5.8
COc1cccc(NC(=O)Cc2ccccc2)c1	-2.0	-0.8	-37.9	-1.1	.	.
O=C(OCC(=O)N(Cc1ccccc1)Cc1ccccc1)c1cccc(O)c1	2.2	9.7*	.	2.6	0.5	6.6
O=C(CSc1ccc2nnc(-c3cccnc3)n2n1)Nc1ccccc1F	.	-0.2	.	7.2	.	.
COc1ccccc1N/C=C(\C#N)c1nc2ccccc2[nH]1	-0.9	11.1*	8.6	4.2	0.7	4.7
COc1ccc(CNC(=O)[C@@H]2CC=C[C@@H]3CCN(Cc4ccc(Cl)c(Cl)c4)C(=O)[C@@H]32)cc1	2.8	17.7*	18.3	0.7	8.8*	3.3
O=C(CSc1nnc(COc2ccc(Cl)cc2)o1)N1CCCCC1	0.6	-0.7	-4.0	8.4	.	.
Cc1cc(C)c2nc(NC(=O)C3CSC4(C)CCC(=O)N34)sc2c1 (stereo not given)	0.0	-2.6	.	23.9	.	.
CC(=O)Nc1cc(-c2ccc(C(=O)N3CCOCC3)cc2)cn2c(-c3ccc(C(C)=O)cc3)cnc12	.	2.6	.	7.7	.	.
O=C(Nc1ccc(N2CCN(c3ccc(O)cc3)CC2)cc1)Oc1ccccc1	-0.2	26.0*	-17.0	-7.1	-2.7	3.0
CCCCC(=O)c1ccc(OC(=O)c2ccc([N+](=O)[O-])cc2)cc1	.	-1.8	.	1.3	.	.
CC1CCC(C(C)C)C(OC(=O)C[n+]2cc(-c3ccc(Cl)cc3)n3c2CCCCC3)C1 (stereo not given)	22.4	34.2*	38.9	8.2	24.6*	6.7
